Molecules are shown by their SMILES. Activity calls are given as the source filed them. The calls are words filed in the database; no cut-off is given here.

A short description of data set [1]: Drug level treated with UTP 5'-O-Palpha,alpha-dithiophosphate-beta,gamma-methylene at 2 mM at pH 11.7 at room temperature after 25 days by 31P NMR method. It counts as physicochemical. As to conditions: pH 11.7, 600 h, 2000 µM.
The nature of data set [2]: Drug level treated with UTP 5'-O-Palpha,alpha-dithiophosphate-beta,gamma-methylene at 2 mM at pH 1.7 at room temperature after 25 days by 31P NMR method. Format: physicochemical. As to conditions: pH 1.7, 600 h, 2000 µM.
Data set [3] is described as follows: Drug metabolism at 2 mM at basic pH after 5 days by 31P NMR method. As to conditions: read-out: Drug metabolism. Format: physicochemical.
A short description of data set [4]: Drug metabolism at 2 mM at pH 1.7 at room temperature after 20 days by 31P NMR method. Format: physicochemical. As to conditions: read-out: Drug metabolism.
Data set [5] can be described thus: Drug metabolism at 2 mM at pH 11.7 at room temperature after 20 days by 31P NMR method. It counts as physicochemical. As to conditions: read-out: Drug metabolism.
The nature of data set [6]: Drug metabolism at 2 mM at acidic pH after 5 days by 31P NMR method. It counts as physicochemical. As to conditions: read-out: Drug metabolism.
Data set [7] can be described thus: Drug level treated with UTP 5'-O-Palpha,alpha-dithiophosphate at 2 mM at pH 11.7 at room temperature after 25 days by 31P NMR method. Format: physicochemical. As to conditions: pH 11.7, 600 h, 2000 µM.
Data set [8] in a line: Drug level treated with diuridine 5'-O-Palpha,alpha,5''-O-Palpha,alpha-tetrathiotetraphosphate at 2 mM at pD 12.6 at room temperature after 16 days by 31P NMR method. It counts as physicochemical. As to conditions: 384 h, 2000 µM.
The nature of data set [9]: Half life of the compound at pH 7.4. It counts as physicochemical.
Data set [10] can be described thus: Drug metabolism at 2 mM at pH 1.7 at room temperature after 28 days by 31P NMR method. As to conditions: read-out: Drug metabolism. Format: physicochemical.
For data set [11], the target named is T1, Ectonucleotide pyrophosphatase/phosphodiesterase family member 1 (Homo sapiens) (UniProt P22413).
T1 sequence (whole entry): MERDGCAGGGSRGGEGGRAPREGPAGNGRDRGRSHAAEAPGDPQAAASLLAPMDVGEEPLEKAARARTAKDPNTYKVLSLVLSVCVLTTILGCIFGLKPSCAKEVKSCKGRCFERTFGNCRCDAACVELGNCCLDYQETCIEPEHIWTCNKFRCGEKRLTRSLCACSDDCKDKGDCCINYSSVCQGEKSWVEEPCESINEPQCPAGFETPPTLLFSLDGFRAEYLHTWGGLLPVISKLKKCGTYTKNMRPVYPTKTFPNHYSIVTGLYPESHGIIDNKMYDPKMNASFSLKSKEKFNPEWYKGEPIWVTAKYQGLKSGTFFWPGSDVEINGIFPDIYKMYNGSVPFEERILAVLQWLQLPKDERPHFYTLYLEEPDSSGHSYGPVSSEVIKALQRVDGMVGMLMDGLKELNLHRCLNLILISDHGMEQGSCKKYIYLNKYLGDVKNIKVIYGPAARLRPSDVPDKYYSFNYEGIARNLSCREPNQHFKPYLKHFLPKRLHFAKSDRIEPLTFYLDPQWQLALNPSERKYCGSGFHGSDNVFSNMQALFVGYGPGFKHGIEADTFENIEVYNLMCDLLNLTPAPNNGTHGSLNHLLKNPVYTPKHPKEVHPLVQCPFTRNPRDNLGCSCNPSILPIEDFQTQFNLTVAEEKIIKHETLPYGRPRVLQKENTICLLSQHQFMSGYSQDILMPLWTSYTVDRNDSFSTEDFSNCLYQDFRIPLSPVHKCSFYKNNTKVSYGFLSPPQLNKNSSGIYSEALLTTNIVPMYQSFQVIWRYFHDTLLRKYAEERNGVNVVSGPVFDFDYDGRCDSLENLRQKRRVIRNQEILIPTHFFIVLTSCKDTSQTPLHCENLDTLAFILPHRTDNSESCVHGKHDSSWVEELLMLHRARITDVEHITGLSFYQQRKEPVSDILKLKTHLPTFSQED
In words: Inhibition of human NPP1 at 100 uM using ATP as substrate preincubated for 3 mins followed by substrate addition measured after 25 mins. A digest of the protocol:
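Human NPP1 cell lysate in mM 1 CaCl2, 140 NaCl, 5 KCl, 50 Tris pH 8.5, 37 °C. Compound at 100 μM, 3 min preincubation, 100 μM ATP substrate. Stopped after 25 min by heating 2 min at 95 °C. Pyrophosphate measured with a commercial kit.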

In data set [12] the target is P2Y purinoceptor 6 (Homo sapiens) (UniProt Q15077). The data set is described as follows: Agonist activity at recombinant human P2RY6 expressed in AD293 cells assessed as increase in intracellular calcium levels by Fluo-4/AM dye-based spectrofluorometer. It counts as functional, cell-based. In short, it runs like this: (§1)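 Human P2Y2, P2Y4 or P2Y6 receptor stably expressed in AD293 cells. Compound at 100 μM. Agonism read as change in intracellular calcium (Δ[Ca2+]i), with UDP or UTP as control.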

Data set [13] deals with T1, Ectonucleotide pyrophosphatase/phosphodiesterase family member 1 (Homo sapiens). The data set is described as follows: Inhibition of human NPP1 at 100 uM using pNP-TMP as substrate preincubated for 3 mins followed by substrate addition measured after 15 mins relative to control. A digest of the protocol:
(§2)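 Human NPP1 (4−5 μg) or NPP3 (12−14 μg) cell lysate in mM 1 CaCl2, 140 NaCl, 5 KCl, 50 Tris pH 8.5, 37 °C. Compound at 100 μM, 3 min preincubation, 100 μM pNP-TMP substrate. p-Nitrophenol read at 405 nm after 15 min. Blank with enzyme added at end subtracted. Activity without compound taken as 100%. At least two independent experiments in triplicate.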

The target of data set [14] is P2Y purinoceptor 4 (Homo sapiens) (UniProt P51582). In words: Agonist activity at recombinant human P2RY4 expressed in AD293 cells assessed as increase in intracellular calcium levels by Fluo-4/AM dye-based spectrofluorometer. It counts as functional, cell-based. In short, it runs like this: as §1
The nature of data set [15]: Stability of the compound assessed as air oxidation at room temperature at 1.8 mM after 3 weeks by 31P NMR method. Format: physicochemical. As to conditions: 504 h, 1800 µM.
For data set [16], the target named is T2, Ectonucleoside triphosphate diphosphohydrolase 3 (Homo sapiens) (UniProt O75355).
T2 sequence (whole entry): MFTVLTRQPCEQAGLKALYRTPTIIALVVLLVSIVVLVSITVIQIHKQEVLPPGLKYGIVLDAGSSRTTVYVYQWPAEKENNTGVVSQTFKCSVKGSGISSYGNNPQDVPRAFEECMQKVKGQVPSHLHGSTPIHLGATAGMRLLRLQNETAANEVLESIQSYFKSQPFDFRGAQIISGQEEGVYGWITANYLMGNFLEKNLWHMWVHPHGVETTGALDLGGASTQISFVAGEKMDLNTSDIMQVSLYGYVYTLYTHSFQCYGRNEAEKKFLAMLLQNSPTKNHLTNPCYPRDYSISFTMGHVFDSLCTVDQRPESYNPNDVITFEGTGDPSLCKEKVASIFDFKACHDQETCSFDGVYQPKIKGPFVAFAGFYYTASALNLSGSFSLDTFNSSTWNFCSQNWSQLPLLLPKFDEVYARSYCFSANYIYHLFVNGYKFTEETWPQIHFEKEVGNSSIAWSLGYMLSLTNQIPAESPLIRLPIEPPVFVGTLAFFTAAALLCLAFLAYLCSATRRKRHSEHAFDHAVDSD
The data set is described as follows: Inhibition of human NTPDase3 at 100 uM using ATP as substrate preincubated for 3 mins followed by substrate addition measured after 10 mins by malachite green reagent-based assay. A digest of the protocol: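 Compound at 100 μM, 3 min preincubation, 100 μM ATP, 10 min. Stopped with malachite green; Pi read at 630 nm. Blank with enzyme added after stop subtracted. Activity with ATP alone taken as 100%.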

Data set [17] addresses P2Y purinoceptor 2 (Homo sapiens) (UniProt P41231). In words: Agonist activity at recombinant human P2RY2 expressed in AD293 cells assessed as increase in intracellular calcium levels by Fluo-4/AM dye-based spectrofluorometer. Format: functional, cell-based. In short, it runs like this: as §1
Data set [18] deals with P2Y purinoceptor 6 (Homo sapiens) (UniProt Q15077). In words: Agonist activity at recombinant human P2RY6 expressed in AD293 cells assessed as increase in intracellular IP1 levels. Format: functional, cell-based. In short, it runs like this:
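Human P2Y6 receptor stably expressed in AD293 cells. Compound at 100 μM. Gq activation read as accumulation of inositol 1-phosphate (IP1).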

For data set [19], the target named is T3, Ectonucleotide pyrophosphatase/phosphodiesterase family member 3 (Homo sapiens) (UniProt O14638).
T3 sequence (whole entry): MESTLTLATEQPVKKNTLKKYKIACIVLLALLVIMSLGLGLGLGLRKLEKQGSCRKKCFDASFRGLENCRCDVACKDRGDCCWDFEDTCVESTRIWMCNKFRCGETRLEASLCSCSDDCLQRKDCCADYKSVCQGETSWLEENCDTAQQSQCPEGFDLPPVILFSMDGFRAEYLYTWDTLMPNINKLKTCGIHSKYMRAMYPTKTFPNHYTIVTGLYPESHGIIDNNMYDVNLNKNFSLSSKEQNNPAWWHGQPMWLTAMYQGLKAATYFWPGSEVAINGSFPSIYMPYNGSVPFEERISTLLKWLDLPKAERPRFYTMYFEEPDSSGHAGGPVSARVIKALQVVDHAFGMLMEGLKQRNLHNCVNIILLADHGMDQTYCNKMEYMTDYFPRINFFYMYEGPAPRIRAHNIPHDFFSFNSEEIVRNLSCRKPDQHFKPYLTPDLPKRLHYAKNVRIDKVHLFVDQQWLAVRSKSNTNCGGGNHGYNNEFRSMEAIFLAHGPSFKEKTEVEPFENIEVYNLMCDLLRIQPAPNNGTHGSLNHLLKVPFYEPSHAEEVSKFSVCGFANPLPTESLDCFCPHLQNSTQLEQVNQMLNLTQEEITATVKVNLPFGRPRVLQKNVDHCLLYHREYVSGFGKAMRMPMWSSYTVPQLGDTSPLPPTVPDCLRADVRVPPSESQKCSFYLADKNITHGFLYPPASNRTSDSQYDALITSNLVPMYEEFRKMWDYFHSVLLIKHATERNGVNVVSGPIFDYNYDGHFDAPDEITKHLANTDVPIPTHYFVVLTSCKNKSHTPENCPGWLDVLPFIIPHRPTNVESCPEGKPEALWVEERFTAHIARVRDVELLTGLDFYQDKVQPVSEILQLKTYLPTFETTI
The data set is described as follows: Inhibition of human NPP3 at 100 uM using pNP-TMP as substrate preincubated for 3 mins followed by substrate addition measured after 15 mins. In short, it runs like this: as §2

Chain of P2Y purinoceptor 6 (Homo sapiens) (Q15077 whole entry): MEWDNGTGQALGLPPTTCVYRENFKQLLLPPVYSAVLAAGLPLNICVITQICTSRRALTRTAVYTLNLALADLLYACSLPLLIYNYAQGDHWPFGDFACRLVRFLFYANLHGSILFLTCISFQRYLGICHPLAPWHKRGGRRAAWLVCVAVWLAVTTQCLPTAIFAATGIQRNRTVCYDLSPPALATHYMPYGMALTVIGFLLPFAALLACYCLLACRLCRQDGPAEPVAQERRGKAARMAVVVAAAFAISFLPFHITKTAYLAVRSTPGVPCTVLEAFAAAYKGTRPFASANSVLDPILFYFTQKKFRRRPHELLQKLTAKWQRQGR
Chain of P2Y purinoceptor 4 (Homo sapiens) (P51582 whole entry): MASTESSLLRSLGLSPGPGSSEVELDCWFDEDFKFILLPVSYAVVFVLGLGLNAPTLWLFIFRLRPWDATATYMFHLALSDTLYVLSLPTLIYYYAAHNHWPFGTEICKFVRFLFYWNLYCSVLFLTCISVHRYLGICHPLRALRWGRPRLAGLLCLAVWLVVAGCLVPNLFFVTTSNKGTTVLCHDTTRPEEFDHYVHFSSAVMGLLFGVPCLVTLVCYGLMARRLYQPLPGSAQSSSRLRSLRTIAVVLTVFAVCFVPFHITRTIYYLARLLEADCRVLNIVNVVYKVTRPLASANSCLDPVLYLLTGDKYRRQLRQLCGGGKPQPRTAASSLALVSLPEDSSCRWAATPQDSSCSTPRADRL
Chain of P2Y purinoceptor 2 (Homo sapiens) (P41231 whole entry): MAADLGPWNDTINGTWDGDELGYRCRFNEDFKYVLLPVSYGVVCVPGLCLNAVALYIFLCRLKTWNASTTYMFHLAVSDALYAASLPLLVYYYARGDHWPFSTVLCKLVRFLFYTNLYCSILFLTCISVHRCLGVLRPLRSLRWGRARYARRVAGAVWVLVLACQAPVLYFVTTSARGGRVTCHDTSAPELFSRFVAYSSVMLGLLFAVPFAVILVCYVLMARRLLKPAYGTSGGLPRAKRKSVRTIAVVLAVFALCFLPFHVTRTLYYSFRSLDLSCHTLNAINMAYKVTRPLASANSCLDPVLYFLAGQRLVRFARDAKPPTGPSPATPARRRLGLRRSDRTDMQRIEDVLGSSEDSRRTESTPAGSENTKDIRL

Turning to `O=P(O)(O)CP(=O)(O)O` [MEDRONIC ACID], the Drug metabolism entry in data set [1] and in [2] was “Metabolite_Detected” in each case.

Turning to `O=c1ccn([C@@H]2O[C@H](COP(=O)(O)OP(=O)(O)OP(=O)(O)O)[C@@H](O)[C@H]2O)c(=O)[nH]1` [URIDINE TRIPHOSPHATE], the values for the degraded at 120 h, 2000 µM in data set [3] and in data set [6] were 8% and 5%, respectively. The degraded at 480 h, 2000 µM in data set [4] is 11%; in data set [5], 10%.

On to `OP(O)(=S)S`, for which the Drug metabolism result in [1], in data set [7] and in data set [8] was “Metabolite_Detected” throughout.

For `O=c1ccn([C@@H]2O[C@H](COP(=O)(O)O)[C@@H](O)[C@H]2O)c(=O)[nH]1`, the Drug metabolism entry in [7] was “Metabolite_Detected”.

For the compound `Nc1nc(SCc2ccccc2)nc2c1ncn2[C@@H]1O[C@H](COP(O)(=S)OP(=O)(O)OP(=O)(O)O)[C@@H](O)[C@H]1O` (some centres undefined), the half-life in data set [9] was 11 days. The degraded at 120 h, 2000 µM in data set [6] stood at 25%.

Consider `O=c1ccn([C@@H]2O[C@H](COP(O)(=S)S)[C@@H](O)[C@H]2O)c(=O)[nH]1` (some centres undefined), for which the Drug metabolism result in [1], in data set [7] and in data set [8] was “Metabolite_Detected” in each case.

For `O=c1ccn([C@@H]2O[C@H](COP(O)(=S)SCCS)[C@@H](O)[C@H]2O)c(=O)[nH]1` (some centres undefined), the Drug metabolism result in data set [1] and in data set [7] was “Metabolite_Detected” in each case.

Regarding `O=c1ccn([C@@H]2O[C@H](COP(=O)(O)OP(=O)(O)O)[C@@H](O)[C@H]2O)c(=O)[nH]1` [URIDINE_DIPHOSPHATE], the degraded at 672 h, 2000 µM in data set [10] is 7%.

As to `O=c1ccn([C@@H]2O[C@H](COP(=S)(S)OP(=O)(O)OP(=O)(O)OP(=S)(S)OC[C@H]3O[C@@H](n4ccc(=O)[nH]c4=O)[C@H](O)[C@@H]3O)[C@@H](O)[C@H]2O)c(=O)[nH]1` (some centres undefined), the inhibition entry in data set [11] was “Active”. The outcome in data set [12] and in data set [18] was Active. Moreover, the degraded at 120 h, 2000 µM in data set [3] is 9%; in [6] it was 6%. Besides, the inhibition in [13] is 80 to 100%; in data set [16], 24%; in data set [19] it was 27%. Moreover, the result in data set [14] and in [17] was inactive. In addition, in data set [15], the Stability entry is reported as “Stable”.

The record behind these values is ChEMBL document CHEMBL4177769, “Highly Selective and Potent Ectonucleotide Pyrophosphatase-1 (NPP1) Inhibitors Based on Uridine 5'-Pα,α-Dithiophosphate Analogues” (J Med Chem, 2018).
